Results: ChEMBL document CHEMBL1136882, “Mechanism-based inhibitors of serine proteases with high selectivity through optimization of S' subsite binding” (Bioorg Med Chem, 2009)
Calls of active or inactive are those of the source. No cut-off for these calls is given here.

What was measured:
[1] = target: T1, Neutrophil elastase (Homo sapiens) (UniProt P08246); assay: Inhibition of human neutrophil elastase at inhibitor to enzyme ratio of 500 after 30 mins
T1 sequence (whole entry): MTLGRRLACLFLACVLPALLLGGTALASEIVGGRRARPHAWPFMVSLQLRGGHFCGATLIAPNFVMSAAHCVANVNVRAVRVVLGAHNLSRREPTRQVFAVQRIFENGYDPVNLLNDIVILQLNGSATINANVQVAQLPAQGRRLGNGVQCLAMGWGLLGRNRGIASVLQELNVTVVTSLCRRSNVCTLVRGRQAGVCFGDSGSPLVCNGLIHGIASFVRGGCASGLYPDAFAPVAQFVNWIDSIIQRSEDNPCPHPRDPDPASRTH
How it was run: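 HNE treated with inhibitor for 30 min at [I]/[E] ratio 500. Residual activity then measured with MeOSuc-AAPV-pNA in 0.1 M HEPES/0.5 M NaCl pH 7.25, reading absorbance at 410 nm.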

[2] = target: T2, Myeloblastin (Homo sapiens) (UniProt P24158); assay: Inhibition of human PR3 at inhibitor to enzyme ratio of 500 after 30 mins
T2 sequence (whole entry): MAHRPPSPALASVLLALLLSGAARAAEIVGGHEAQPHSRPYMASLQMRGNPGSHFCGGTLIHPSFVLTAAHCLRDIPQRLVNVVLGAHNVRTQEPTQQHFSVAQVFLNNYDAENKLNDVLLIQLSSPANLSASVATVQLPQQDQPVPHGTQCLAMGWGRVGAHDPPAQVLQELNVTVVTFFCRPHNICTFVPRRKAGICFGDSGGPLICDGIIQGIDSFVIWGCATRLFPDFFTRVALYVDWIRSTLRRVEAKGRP
How it was run: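 PR3 (34.5 nM final, from 0.1 M phosphate pH 6.50 stock) preincubated 30 min with inhibitor at [I]/[E] 500 (8.62 μM final). Buffer 0.1 M HEPES/0.5 M NaCl pH 7.25 with DMSO and DTNB. Substrate Boc-Ala-Ala-NVa-SBzl; absorbance read at 410 nm for 2 min. % remaining activity = (v/v0)×100 against a DMSO-only run; duplicate or triplicate.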

[3] = target: T1, Neutrophil elastase (Homo sapiens); assay: Inhibition of human neutrophil elastase assessed as ratio of observed rate constant to drug concentration by incubation method; set-up: unit not given here
How it was run: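 HNE incubated with excess inhibitor in 0.1 M HEPES/0.5 M NaCl pH 7.25 with DMSO in a constant-temperature bath (stocks: 70 μM enzyme, 3.5 mM inhibitor). Aliquots taken over time and assayed with MeOSuc-AAPV-pNA, read at 410 nm for 60 s. kobs taken from ln([E]t/[E]0) = −kobs·t; reported as kobs/[I].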

[4] = target: T1, Neutrophil elastase (Homo sapiens); assay: Inhibition of human neutrophil elastase assessed as ratio of kinact to Ki by progressive curve method
How it was run: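 Progress curves run with 10 nM HNE and 105 μM MeOSuc-AAPV-pNA in 0.1 M HEPES/0.5 M NaCl pH 7.25, 2.5% DMSO, over several [I]/[E] ratios. p-Nitroaniline release followed continuously at 410 nm. kobs obtained by nonlinear fit of A vs t; kobs/[I] corrected for substrate concentration to give kinact/KI. Duplicate determinations.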

[5] = target: T1, Neutrophil elastase (Homo sapiens); assay: Irreversible inhibition of human neutrophil elastase at 37 uM; settings: TDE = time-dependent effect
How it was run: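 Inhibitor (37 μM) incubated with HNE (700 nM) in 0.1 M HEPES/0.5 M NaCl pH 7.25, 1% DMSO. Aliquots taken over time and assayed with MeOSuc-AAPV-pNA at 410 nm. Results plotted as percent remaining activity versus time.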

SMILES	inhibition [1]	inhibition [2]	Ratio [3]	Ratio [4]	Activity [5]
CCC[C@H]1C(=O)N(C(CCC(=O)OC)Sc2ccc(NC(=O)CCC(=O)O)cc2)S(=O)(=O)N1C (stereo partly drawn)	Active	inactive	300	–	–
CCC[C@H]1C(=O)N(C(CCC(=O)OC)Sc2ccc(NC(=O)c3ccccc3C(=O)O)cc2)S(=O)(=O)N1C (stereo partly drawn)	Active	inactive	260	–	–
CCC[C@H]1C(=O)N(C(CCC(=O)OC)Sc2ccc(NC(=O)OC(C)(C)C)cc2)S(=O)(=O)N1C (stereo partly drawn)	Active	inactive	170	–	–
CCC[C@H]1C(=O)N(C(CCC(=O)OC)Sc2ccc(Cl)cc2)S(=O)(=O)N1C (stereo partly drawn)	Active	inactive	20	–	–
CCC[C@H]1C(=O)N(C(CCC(=O)OC)Sc2ccc(F)cc2)S(=O)(=O)N1C (stereo partly drawn)	Active	inactive	320	–	–
CCC[C@H]1C(=O)N(C(CCC(=O)OC)Sc2ccc(OC)cc2)S(=O)(=O)N1C (stereo partly drawn)	Active	inactive	70	–	–
COC(=O)CCC(Sc1ccc(Cl)cc1)N1C(=O)[C@H](CC(C)C)N(C)S1(=O)=O (stereo partly drawn)	Active	inactive	–	4580	tde
CCC[C@H]1C(=O)N(C(CCC(=O)OC)Sc2ccc(N)cc2)S(=O)(=O)N1C (stereo partly drawn)	Active	inactive	110	–	–
CCC[C@H]1C(=O)N(C(CCC(=O)OC)Sc2ccc(NC(=O)NCCc3ccccc3)cc2)S(=O)(=O)N1C (stereo partly drawn)	Active	inactive	150	–	–
